According to PubChem BioAssay AID743238 (Broad Institute, 2013):
Screen size: about 360,000 compounds; about 200 (0.056%) were called active.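 How the source made its calls: active means mean normalized replicate activation at least 10% and every replicate at or above 10%; inconclusive means only one of the two criteria met; inactive means mean below 10% and not all replicates reach 10%.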 The list comes from a sample in which actives are over-represented; it also holds similar structures and randomly drawn compounds.

assay: Xi reactivation inducers in mouse fibroblasts – imaging, XiGFP fibroblasts, GFP high-content imaging, set 2, primary screen (AID 743238); conditions: % GFP-positive cells imaging, 3 d, at 7.58 µM, hits give high values, cells co-treated with 5-aza-dC sensitizer, scaled so ellipticine positive control = 100%;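 further: 0% = median of on-plate neutral control wells and 100% = ellipticine 6 µM median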
Summary of the method: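 Assay system: SV40-immortalized XiGFP fibroblast cells, line 68-5-11; buffer or medium: DMEM plus 5-aza-dC sensitizer; compound: one concentration, pinned; timing: compounds 3 days, fix/stain 15 min at room temperature; benchmarks: positive control ellipticine, 6 µM final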

| SMILES | activation |
| --- | --- |
| C[C@@H]1CN([C@@H](C)CO)C(=O)CCCn2cc(nn2)CO[C@@H]1CN(C)S(=O)(=O)c1cccc(F)c1 | -0.223% (inactive) |
| C[C@@H]1CCCCO[C@@H](CN(C)Cc2ccc(C(=O)Nc3ccccc3N)cc2)[C@H](C)CN([C@H](C)CO)C(=O)c2cc(N(C)C)ccc2O1 | 2.13% (inactive) |
| C[C@@H]1CN([C@H](C)CO)C(=O)c2cc(NC(=O)CCCCCC(=O)Nc3ccccc3N)ccc2O[C@@H]1CN(C)S(=O)(=O)c1ccc(Cl)cc1 | -0.749% (inactive) |
| CN(C)CCCNC(=O)C[C@@H]1C=C[C@H](NC(=O)c2ccccc2F)[C@H](CO)O1 | -0.107% (inactive) |
| CCS(=O)(=O)N1[C@H](CO)[C@@H](c2ccccc2)C12CN(C(=O)c1ccccc1F)C2 | 0.139% (inactive) |
| CNC[C@@H]1Oc2ccc(NC(=O)C3CCCCC3)cc2C(=O)N([C@@H](C)CO)C[C@H]1C | -1.11% (inactive) |
| Nc1c(C(=O)c2cccs2)sc2nsc(SCCN3CCCCC3)c12 | 114% (active) |
| COc1cccc(-c2cnc3c(c2)C(=O)N([C@H](C)CO)C[C@H](C)[C@H](CN(C)Cc2ccncc2)O3)c1 | 0.983% (inactive) |
| CCCC(=O)N1CCC2(CC1)CN[C@H](CO)c1[nH]c3cc(OC)ccc3c12 | -0.018% (inactive) |
| C[C@@H](NC(=O)C[C@H]1CC[C@H]2[C@H](COc3ccc(NS(=O)(=O)c4ccc(Cl)cc4)cc3C(=O)N2C)O1)c1ccccc1 | -0.013% (inactive) |
| CO[C@@H]1CN(C)C(=O)c2cc(NC(=O)NC3CCCC3)ccc2OC[C@H](C)NC[C@H]1C | 0.41% (inactive) |
| C[C@H]1CN([C@@H](C)CO)C(=O)Cc2cc(NC(=O)Cc3ccccc3)ccc2O[C@@H]1CN(C)S(=O)(=O)c1ccc(Cl)cc1 | -1.34% (inactive) |
| C[C@@H]1CCCCO[C@@H](CN(C)C(=O)CCCN(C)C)[C@@H](C)CN([C@H](C)CO)C(=O)c2cc(NC(=O)Nc3ccc(F)cc3)ccc2O1 | 0.229% (inactive) |
| COc1ccccc1-c1ccc([C@H]2[C@@H](CO)N(CC3CC3)C23CN(S(C)(=O)=O)C3)cc1 | 0.04% (inactive) |
| COc1ccc(NC(=O)Nc2ccc3c(c2)[C@H]2C[C@H](CC(=O)NC4CCCC4)O[C@@H](CO)[C@H]2O3)cc1 | 4.51% (inactive) |
| Cc1noc(C)c1NC(=O)N(C)C[C@@H]1Oc2c(NC(=O)C3CCCCC3)cccc2C(=O)N([C@H](C)CO)C[C@@H]1C | -0.974% (inactive) |
| COc1cccc(/C=C/C(=O)OCC(=O)N2CCCc3ccccc32)c1 | 0.22% (inactive) |
| CCCNC(=O)N1C[C@@H](C)[C@@H](OC)CN(C)C(=O)c2ccc(NC(=O)C3CCC3)cc2OC[C@@H]1C | -0.29% (inactive) |
| C[C@H](CO)N1C[C@H](C)[C@@H](CN(C)S(C)(=O)=O)Oc2ccc(NC(=O)Nc3ccc4c(c3)OCO4)cc2CC1=O | 0.005% (inactive) |
| C[C@H](O)C#Cc1ccc2c(c1)O[C@H](CN(C)Cc1ccccn1)[C@@H](C)CN([C@@H](C)CO)S2(=O)=O | -0.095% (inactive) |

| SMILES | activation |
| --- | --- |
| COc1ccc(S(=O)(=O)N(C)C[C@@H]2Oc3ccc(NC(=O)CCN4CCOCC4)cc3CC(=O)N([C@@H](C)CO)C[C@@H]2C)cc1 | -1.18% (inactive) |
| CO[C@@H]1CN(C)C(=O)c2cc(NC(=O)Nc3ccccc3F)ccc2OC[C@H](C)NC[C@H]1C | -0.018% (inactive) |
| OC[C@H]1[C@@H](c2ccc(C#Cc3ccccc3F)cc2)[C@H]2CN(CC3CCOCC3)CCCCN21 | -0.0285% (inactive) |
| Cc1ccccc1CN(C)C[C@H]1OCc2cn(nn2)CCCC(=O)N([C@@H](C)CO)C[C@H]1C | 0.238% (inactive) |
| CCCNC(=O)C[C@H]1C[C@@H]2c3cc(NC(=O)COC)ccc3O[C@@H]2[C@@H](CO)O1 | -0.017% (inactive) |
| Cc1ccc(S(=O)(=O)N(C)C[C@@H]2Oc3c(NC(=O)Nc4c(C)noc4C)cccc3C(=O)N([C@@H](C)CO)C[C@@H]2C)cc1 | -0.145% (inactive) |
| COc1ccc(S(=O)(=O)N(C)C[C@@H]2Oc3ccc(NC(=O)Cc4ccccc4)cc3CC(=O)N([C@@H](C)CO)C[C@H]2C)cc1 | -0.0685% (inactive) |
| CNc1cncc(-c2cccc(C(=O)N3CCOCC3)c2)n1 | 0.023% (inactive) |
| N#CC1(Nc2ccc(-c3ccc(Cl)cc3)cc2)CCCC1 | -0.0155% (inactive) |
| C[C@@H](NC(=O)C[C@H]1C[C@@H]2c3cc(NC(=O)Nc4ccccc4F)ccc3O[C@@H]2[C@H](CO)O1)c1ccccc1 | 0.315% (inactive) |
| COCC#Cc1ccc([C@@H]2[C@@H](CO)N3C(=O)CN(C(=O)Nc4cc(F)ccc4F)C[C@@H]23)cc1 | 0.227% (inactive) |
| O=C(c1ccncc1)N1C[C@H]2[C@@H](c3ccccc31)[C@H](CO)N2C(=O)Nc1ccc(F)cc1 | 0.255% (inactive) |
| C[C@@H](NC(=O)[C@H]1[C@H](CO)[C@H]2Cn3c(cccc3=O)[C@@H]1N2Cc1cccnc1)c1ccccc1 | 0.133% (inactive) |
| C[C@H]1CN([C@@H](C)CO)C(=O)c2c(c3ccccc3n2C)-c2ccccc2CO[C@H]1CN(C)S(=O)(=O)c1ccc(C#N)cc1 | -1.22% (inactive) |
| COc1ccc(N2C(=O)C3CCCN3C2c2cccs2)cc1 (stereo not given) | -0.124% (inactive) |
| O=C1C(Cl)=C(Oc2ccccc2)C(=O)c2ccccc21 | 19.2% (active) |
| C[C@@H]1CN([C@@H](C)CO)C(=O)c2cc(NC(=O)Nc3cccc4ccccc34)ccc2O[C@@H](C)CCCCO[C@@H]1CN(C)S(=O)(=O)c1ccc(Cl)cc1 | 0.307% (inactive) |
| CCCC(=O)Nc1ccc2c(c1)OC[C@H](C)N(CCc1ccccc1)C[C@H](C)[C@@H](OC)CN(C)C2=O | -0.359% (inactive) |
| COc1ccc(S(=O)(=O)Nc2cccc3c2O[C@H](CN(C)C(=O)Nc2cccc4ccccc24)[C@H](C)CN([C@@H](C)CO)C3=O)cc1 | -0.983% (inactive) |
| O=C(NCc1ccc(F)cc1)[C@@H]1[C@@H](CO)[C@@H]2Cn3c(cccc3=O)[C@@H]2N1C(=O)c1cccnc1 | 0.173% (inactive) |
